Measurements reported in ChEMBL document CHEMBL1828552, “Synthesis and studies of novel 2-(4-cyano-3-trifluoromethylphenyl amino)-4-(quinoline-4-yloxy)-6-(piperazinyl/piperidinyl)-s-triazines as potential antimicrobial, antimycobacterial and anticancer agents” (2011).
In brackets after ≈: the same amount, converted by molar mass.

Key:
Aspergillus niger [1] = test: Antifungal activity against 10^5 CFU/mL Aspergillus niger MTCC 282 after 48 hrs by disc diffusion technique; type: functional
Salmonella typhi [2] = test: Antibacterial activity against 10^5 CFU/mL Salmonella typhi MTCC 733 after 24 hrs by agar streak dilution method; type: functional, Salmonella enterica subsp. enterica serovar Typhi; conditions: Salmonella enterica, MTCC 733, 24 h
Klebsiella pneumoniae [3] = test: Antibacterial activity against 10^5 CFU/mL Klebsiella pneumoniae MTCC 109 after 24 hrs by disc diffusion technique; type: functional
Summary of the method: (§1)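 Disc diffusion on Mueller–Hinton agar poured 5 mm deep. The surface was swabbed with a 10⁵ CFU/mL […] suspension. Filter-paper discs 6.25 mm in diameter were soaked in compound in DMSO and placed on the agar. Plates were incubated 24 h at 37 ± 1 °C, and the inhibition zone was measured in mm. A DMSO disc served as blank.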

Aspergillus fumigatus [4] = test: Antifungal activity against 10^5 CFU/mL Aspergillus fumigatus MTCC 343 after 48 hrs by agar streak dilution method; type: functional; conditions: MTCC 343, 48 h
Summary of the method: (§2)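 Agar streak dilution for fungi. Stock 100 µg/mL in DMSO; graded amounts were mixed into molten Sabouraud dextrose agar and poured at 4–5 mm depth. Serial dilutions ran over […]. About 10⁵ CFU/mL inoculum was applied, with incubation at 37 ± 1 °C for 48 h. MIC was read from the dilution series.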

Candida albicans [5] = test: Antifungal activity against 10^5 CFU/mL Candida albicans MTCC 183 after 48 hrs by disc diffusion technique; type: functional
Bacillus cereus [6] = test: Antibacterial activity against 10^5 CFU/mL Bacillus cereus MTCC 619 after 24 hrs by disc diffusion technique; type: functional; summary of the method: as §1
Shigella flexneri [7] = test: Antibacterial activity against 10^5 CFU/mL Shigella flexneri MTCC 1457 after 24 hrs by disc diffusion technique; type: functional; summary of the method: as §1
Escherichia coli [8] = test: Antibacterial activity against 10^5 CFU/mL Escherichia coli MTCC 739 after 24 hrs by agar streak dilution method; type: functional; conditions: MTCC 739, 24 h
Summary of the method: (§3)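 Agar streak dilution. Stock 100 µg/mL in DMSO; graded amounts were mixed into molten nutrient agar and poured at 4–5 mm depth. Plates carried serial dilutions over […]. About 10⁵ CFU/mL of each bacterium was applied, and plates were incubated at 37 ± 1 °C for 24 h. MIC was read from the dilution series.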

Shigella flexneri [9] = test: Antibacterial activity against 10^5 CFU/mL Shigella flexneri MTCC 1457 after 24 hrs by agar streak dilution method; type: functional; conditions: MTCC 1457, 24 h; summary of the method: as §3
Staphylococcus aureus [10] = test: Antibacterial activity against 10^5 CFU/mL Staphylococcus aureus MTCC 96 after 24 hrs by agar streak dilution method; type: functional; conditions: MTCC 96, 24 h; summary of the method: as §3
Aspergillus clavatus [11] = test: Antifungal activity against 10^5 CFU/mL Aspergillus clavatus MTCC 1323 after 48 hrs by agar streak dilution method; type: functional; conditions: MTCC 1323, 48 h; summary of the method: as §2
Bacillus cereus [12] = test: Antibacterial activity against 10^5 CFU/mL Bacillus cereus MTCC 619 after 24 hrs by agar streak dilution method; type: functional; conditions: MTCC 619, 24 h; summary of the method: as §3
Escherichia coli [13] = test: Antibacterial activity against 10^5 CFU/mL Escherichia coli MTCC 739 after 24 hrs by disc diffusion technique; type: functional; summary of the method: as §1
Pseudomonas aeruginosa [14] = test: Antibacterial activity against 10^5 CFU/mL Pseudomonas aeruginosa MTCC 741 after 24 hrs by disc diffusion technique; type: functional; summary of the method: as §1
[15] = system: Mycobacterium tuberculosis; test: Antimycobacterial activity against 10^4 to 10^7 CFU/mL Mycobacterium tuberculosis H37Rv after 24 hrs measured after 28 days post-inoculation; type: functional
Summary of the method: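 Secondary MIC on Lowenstein-Jensen medium. DMSO dilutions (50, 25, 12.5, 6.25, […]) added to L.J. medium, then inspissated. Tubes incubated at 37 ± 1 °C for 24 h, then streaked with 5×10⁴ H37Rv bacilli per tube. Growth read at 12, 22 and 28 days against drug-free controls. MIC = no colonies or fewer than 20 colonies.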

Proteus vulgaris [16] = test: Antibacterial activity against 10^5 CFU/mL Proteus vulgaris MTCC 1771 after 24 hrs by agar streak dilution method; type: functional; conditions: MTCC 1771, 24 h; summary of the method: as §3
Pseudomonas aeruginosa [17] = test: Antibacterial activity against 10^5 CFU/mL Pseudomonas aeruginosa MTCC 741 after 24 hrs by agar streak dilution method; type: functional; conditions: MTCC 741, 24 h; summary of the method: as §3
Aspergillus niger [18] = test: Antifungal activity against 10^5 CFU/mL Aspergillus niger MTCC 282 after 48 hrs by agar streak dilution method; type: functional; conditions: MTCC 282, 48 h; summary of the method: as §2
Aspergillus clavatus [19] = test: Antifungal activity against 10^5 CFU/mL Aspergillus clavatus MTCC 1323 after 48 hrs by disc diffusion technique; type: functional
Candida albicans [20] = test: Antifungal activity against 10^5 CFU/mL Candida albicans MTCC 183 after 48 hrs by agar streak dilution method; type: functional; conditions: MTCC 183, 48 h; summary of the method: as §2
Proteus vulgaris [21] = test: Antibacterial activity against 10^5 CFU/mL Proteus vulgaris MTCC 1771 after 24 hrs by disc diffusion technique; type: functional; summary of the method: as §1
Klebsiella pneumoniae [22] = test: Antibacterial activity against 10^5 CFU/mL Klebsiella pneumoniae MTCC 109 after 24 hrs by agar streak dilution method; type: functional; conditions: MTCC 109, 24 h; summary of the method: as §3
Aspergillus fumigatus [23] = test: Antifungal activity against 10^5 CFU/mL Aspergillus fumigatus MTCC 343 after 48 hrs by disc diffusion technique; type: functional
Staphylococcus aureus [24] = test: Antibacterial activity against 10^5 CFU/mL Staphylococcus aureus MTCC 96 after 24 hrs by disc diffusion technique; type: functional; summary of the method: as §1
DU-145 = test: Cytotoxicity against […] human DU145 cells after 48 hrs by SRB assay; type: functional; conditions: DU-145, 48 h
Summary of the method: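 SRB assay in DU-145 cells grown in RPMI 1640 with 10% FBS and 2 mM L-glutamine. Cells were plated and held 24 h before addition of four 10-fold concentrations. After 48 h, cells were TCA-fixed, stained with 0.4% SRB and read at 540 nm. GI50, TGI and LC50 were derived against time-zero and control wells; each value is the mean of three experiments.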

Salmonella typhi [25] = test: Antibacterial activity against 10^5 CFU/mL Salmonella typhi MTCC 733 after 24 hrs by disc diffusion technique; type: functional, Salmonella enterica subsp. enterica serovar Typhi
Summary of the method: (§4)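 Disc diffusion. Mueller-Hinton agar autoclaved 120 °C 30 min, poured 5 mm deep. Surface swabbed with 10⁵ CFU/mL suspension […]. 6.25 mm filter-paper discs soaked in compound in DMSO; DMSO-only disc as blank. Incubated 37 ± 1 °C, 24 h for bacteria or 48 h for fungi. Ciprofloxacin and ketoconazole discs as reference drugs. Inhibition zone measured in mm.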

Aspergillus fumigatus [26] = test: Antifungal activity against 10^5 CFU/mL Aspergillus fumigatus MTCC 343 at 100 ug/ml after 48 hrs by disc diffusion technique; type: functional; conditions: MTCC 343, 48 h, read-out: IZ; summary of the method: as §4
Aspergillus clavatus [27] = test: Antifungal activity against 10^5 CFU/mL Aspergillus clavatus MTCC 1323 at 100 ug/ml after 48 hrs by disc diffusion technique; type: functional; conditions: MTCC 1323, 48 h, read-out: IZ; summary of the method: as §4
Aspergillus niger [28] = test: Antifungal activity against 10^5 CFU/mL Aspergillus niger MTCC 282 at 100 ug/ml after 48 hrs by disc diffusion technique; type: functional; conditions: MTCC 282, 48 h, read-out: IZ; summary of the method: as §4
Candida albicans [29] = test: Antifungal activity against 10^5 CFU/mL Candida albicans MTCC 183 at 100 ug/ml after 48 hrs by disc diffusion technique; type: functional; conditions: MTCC 183, 48 h, read-out: IZ; summary of the method: as §4
Klebsiella pneumoniae [30] = test: microbe, parasite or virus in culture; conditions: MTCC 109, 24 h, read-out: IZ
Salmonella typhi [31] = test: Antibacterial activity against 10^5 CFU/mL Salmonella typhi MTCC 733 at 100 ug/ml after 24 hrs by disc diffusion technique; type: functional, Salmonella enterica subsp. enterica serovar Typhi; conditions: Salmonella enterica, MTCC 733, 24 h; read-out: IZ; summary of the method: as §4
Staphylococcus aureus [32] = test: Antibacterial activity against 10^5 CFU/mL Staphylococcus aureus MTCC 96 at 100 ug/ml after 24 hrs by disc diffusion technique; conditions: MTCC 96, 24 h, read-out: IZ
Escherichia coli [33] = test: microbe, parasite or virus in culture; conditions: MTCC 739, 24 h, read-out: IZ
Pseudomonas aeruginosa [34] = test: microbe, parasite or virus in culture; conditions: MTCC 741, 24 h, read-out: IZ
Proteus vulgaris [35] = test: Antibacterial activity against 10^5 CFU/mL Proteus vulgaris MTCC 1771 at 100 ug/ml after 24 hrs by disc diffusion technique; type: functional; conditions: MTCC 1771, 24 h, read-out: IZ; summary of the method: as §1
Shigella flexneri [36] = test: Antibacterial activity against 10^5 CFU/mL Shigella flexneri MTCC 1457 at 100 ug/ml after 24 hrs by disc diffusion technique; type: functional; conditions: MTCC 1457, 24 h, read-out: IZ; summary of the method: as §1
Bacillus cereus [37] = test: Antibacterial activity against 10^5 CFU/mL Bacillus cereus MTCC 619 at 100 ug/ml after 24 hrs by disc diffusion technique; type: functional; conditions: MTCC 619, 24 h, read-out: IZ; summary of the method: as §1

CC1CC(C)CN(c2nc(Nc3ccc(C#N)c(C(F)(F)F)c3)nc(Oc3ccnc4ccccc34)n2)C1 (configuration not stated)
inhibition zone (IZ) (Aspergillus niger [1]): 23 mm
MIC (Salmonella typhi [2]): 12.5 µg/mL (≈ 24.1 µM)
inhibition zone (IZ) (Klebsiella pneumoniae [3]): 23 mm
MIC (Aspergillus fumigatus [4]): 50 µg/mL (≈ 96.2 µM)
inhibition zone (IZ) (Candida albicans [5]): 18 mm
inhibition zone (IZ) (Bacillus cereus [6]): 25 mm
inhibition zone (IZ) (Shigella flexneri [7]): 25 mm
MIC (Escherichia coli [8]): 12.5 µg/mL (≈ 24.1 µM)
MIC (Shigella flexneri [9]): 12.5 µg/mL (≈ 24.1 µM)
MIC (Staphylococcus aureus [10]): 6.25 µg/mL (≈ 12 µM)
MIC (Aspergillus clavatus [11]): 25 µg/mL (≈ 48.1 µM)
MIC (Bacillus cereus [12]): 12.5 µg/mL (≈ 24.1 µM)
inhibition zone (IZ) (Escherichia coli [13]): 25 mm
inhibition zone (IZ) (Pseudomonas aeruginosa [14]): 24 mm
MIC99 [15]: 3.12 µg/mL (≈ 6.01 µM)
MIC (Proteus vulgaris [16]): 6.25 µg/mL (≈ 12 µM)
MIC (Pseudomonas aeruginosa [17]): 12.5 µg/mL (≈ 24.1 µM)
MIC (Aspergillus niger [18]): 50 µg/mL (≈ 96.2 µM)
inhibition zone (IZ) (Aspergillus clavatus [19]): 26 mm
MIC (Candida albicans [20]): 100 µg/mL (≈ 192 µM)
inhibition zone (IZ) (Proteus vulgaris [21]): 27 mm
MIC (Klebsiella pneumoniae [22]): 25 µg/mL (≈ 48.1 µM)
inhibition zone (IZ) (Aspergillus fumigatus [23]): 25 mm
inhibition zone (IZ) (Staphylococcus aureus [24]): 27 mm
GI50 (DU-145): 27.2 µM
LC50 (concentration giving 50% net cell kill relative to time zero) (DU-145): > 100 µM
TGI (DU-145): 68 µM
inhibition zone (IZ) (Salmonella typhi [25]): 27 mm

CC(=O)N1CCN(c2ccc(OCC3COC(Cn4ccnc4)(c4ccc(Cl)cc4Cl)O3)cc2)CC1 (configuration not stated) [KETOCONAZOLE]
MIC (Aspergillus fumigatus [4]): ≤ 1 µg/mL
zone of inhibition at 100 µg/mL (Aspergillus fumigatus [26]): 29 mm
MIC (Aspergillus clavatus [11]): ≤ 1 µg/mL
zone of inhibition at 100 µg/mL (Aspergillus clavatus [27]): 31 mm
MIC (Aspergillus niger [18]): ≤ 3 µg/mL
MIC (Candida albicans [20]): ≤ 1 µg/mL
zone of inhibition at 100 µg/mL (Aspergillus niger [28]): 30 mm
zone of inhibition at 100 µg/mL (Candida albicans [29]): 33 mm

O=C(O)c1cn(C2CC2)c2cc(N3CCNCC3)c(F)cc2c1=O [CIPROFLOXACIN]
zone of inhibition at 100 µg/mL (Klebsiella pneumoniae [30]): 33 mm
MIC (Salmonella typhi [2]): ≤ 1 µg/mL
MIC (Escherichia coli [8]): ≤ 1 µg/mL
MIC (Shigella flexneri [9]): ≤ 3 µg/mL
MIC (Staphylococcus aureus [10]): ≤ 1 µg/mL
zone of inhibition at 100 µg/mL (Salmonella typhi [31]): 30 mm
MIC (Bacillus cereus [12]): ≤ 1 µg/mL
zone of inhibition at 100 µg/mL (Staphylococcus aureus [32]): 30 mm
zone of inhibition at 100 µg/mL (Escherichia coli [33]): 32 mm
zone of inhibition at 100 µg/mL (Pseudomonas aeruginosa [34]): 33 mm
zone of inhibition at 100 µg/mL (Proteus vulgaris [35]): 31 mm
MIC (Proteus vulgaris [16]): ≤ 1 µg/mL
MIC (Pseudomonas aeruginosa [17]): ≤ 1 µg/mL
MIC (Klebsiella pneumoniae [22]): ≤ 1 µg/mL
zone of inhibition at 100 µg/mL (Shigella flexneri [36]): 32 mm
zone of inhibition at 100 µg/mL (Bacillus cereus [37]): 31 mm
